ChEMBL document CHEMBL1177669, “Synthesis and biological study of 3-(phenylsulfonyl)thieno[2,3-e][1,2,3]triazolo[1,5-a]pyrimidines as potent and selective serotonin 5-HT6 receptor antagonists” (Bioorg Med Chem, 2010)

Key:
[1] = target: T1, 5-hydroxytryptamine receptor 6 (Homo sapiens, UniProt P50406); test: Antagonist activity at human recombinant 5HT6 receptor expressed in HEK293 cells assessed as inhibition of serotonin-induced cAMP production; type: functional, cell-based
In short: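 HEK293 cells stably expressing recombinant human 5-HT6R, stimulated with serotonin. cAMP from adenylyl cyclase measured by LANCE. Compounds screened at 5 and 10 μM. IC50 determined for compounds giving more than 50% inhibition of cAMP synthesis at 5 μM.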

[2] = target: T1, 5-hydroxytryptamine receptor 6; test: Binding affinity to human recombinant 5HT6 receptor expressed in HEK293 cells by radioligand displacement assay; type: cell-based
In short: (§1)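 Competitive radioligand binding at the 5-HT6 receptor, run by MDS Pharma Services as part of a serotonin receptor panel. IC50 and Ki values derived.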

[3] = target: T1, 5-hydroxytryptamine receptor 6; test: Displacement of radioligand from human recombinant 5HT6 receptor in competitive radioligand binding assay
[4] = target: T1, 5-hydroxytryptamine receptor 6; test: Binding affinity to 5HT6 receptor; in short: as §1

T1 sequence (P50406 whole entry): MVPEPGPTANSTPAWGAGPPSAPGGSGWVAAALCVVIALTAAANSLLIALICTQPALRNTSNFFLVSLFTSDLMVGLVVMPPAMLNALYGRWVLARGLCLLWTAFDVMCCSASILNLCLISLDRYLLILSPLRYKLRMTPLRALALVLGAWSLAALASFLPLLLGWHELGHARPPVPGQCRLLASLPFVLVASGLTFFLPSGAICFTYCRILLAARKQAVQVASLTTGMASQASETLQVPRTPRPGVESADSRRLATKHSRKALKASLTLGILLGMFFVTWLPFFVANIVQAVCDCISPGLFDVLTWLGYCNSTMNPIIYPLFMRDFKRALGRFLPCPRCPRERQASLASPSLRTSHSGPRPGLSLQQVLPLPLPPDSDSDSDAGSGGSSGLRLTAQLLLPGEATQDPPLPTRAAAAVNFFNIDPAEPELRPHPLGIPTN

Compound	IC50 [1]	IC50 [2]	further results
O=S(=O)(c1ccccc1)c1nnn2c1nc(NCc1cccnc1)c1sccc12	260 nM	> 30 nM	–
CC(C)CCNc1nc2c(S(=O)(=O)c3ccc(Br)cc3)nnn2c2ccsc12	–	34.3 nM	Ki [2]: 15.9 nM
CN(C)CCN(C)c1nc2c(S(=O)(=O)c3ccccc3)nnn2c2ccsc12	870 nM	> 300 nM	–
O=S(=O)(c1ccccc1)c1nnn2c1nc(N1CCCC1)c1sccc12	–	188 nM	Ki [2]: 87.5 nM
CC(Nc1nc2c(S(=O)(=O)c3ccccc3)nnn2c2ccsc12)C12CC3CC(CC(C3)C1)C2 (centres undefined)	–	221 nM	Ki [2]: 103 nM
CN(C)c1nc2c(S(=O)(=O)c3ccccc3)nnn2c2ccsc12	–	> 30 nM	IC50 [3]: > 300 nM
O=S(=O)(c1ccccc1)c1nnn2c1nc(NCC1CCCO1)c1sccc12 (centres undefined)	63 nM	17.5 nM	Ki [2]: 8.1 nM
O=S(=O)(c1ccccc1)c1nnn2c1nc(NCc1ccco1)c1sccc12	40 nM	6.1 nM	Ki [2]: 2.8 nM
O=S(=O)(c1ccccc1)c1nnn2c1nc(NC1CCCCC1)c1sccc12	200 nM	6.9 nM	Ki [2]: 3.2 nM
Cc1ccc(C)c(S(=O)(=O)c2nnn3c2nc(NC(C)C)c2sccc23)c1	350 nM	28.3 nM	–
CC12CC3CC(C)(C1)CC(Nc1nc4c(S(=O)(=O)c5ccccc5)nnn4c4ccsc14)(C3)C2	–	56.7 nM	Ki [2]: 26.3 nM
O=S(=O)(c1cccc(Cl)c1)c1nnn2c1nc(NCc1cccnc1)c1sccc12	1250 nM	31.7 nM	Ki [2]: 14.7 nM
CN(C)CCNc1nc2c(S(=O)(=O)c3ccccc3)nnn2c2ccsc12	–	> 300 nM	–
O=S(=O)(c1ccc(Br)cc1)c1nnn2c1nc(NCc1ccc3c(c1)OCO3)c1sccc12	–	62.1 nM	Ki [2]: 28.8 nM
O=S(=O)(c1ccccc1)c1nnn2c1nc(NCc1cccs1)c1sccc12	110 nM	3.6 nM	Ki [2]: 1.7 nM
O=S(=O)(c1cccc(Cl)c1)c1nnn2c1nc(NC1CCCC1)c1sccc12	170 nM	–	–
CCc1ccc(S(=O)(=O)c2nnn3c2nc(NCCc2ccccc2)c2sccc23)cc1	1050 nM	–	–
Cc1ccc(S(=O)(=O)c2nnn3c2nc(Nc2cccc(C)c2C)c2sccc23)cc1	590 nM	–	–
O=S(=O)(c1cccc(Cl)c1)c1nnn2c1nc(Nc1cccc(C(F)(F)F)c1)c1sccc12	1070 nM	–	–
Cc1ccc(C)c(S(=O)(=O)c2nnn3c2nc(N2CCCCC2)c2sccc23)c1	1520 nM	–	–

Compound	IC50 [1]	IC50 [2]	further results
Cc1ccc(S(=O)(=O)c2nnn3c2nc(NC(C)Cc2ccccc2)c2sccc23)cc1C (centres undefined)	680 nM	–	–
CC(C)Nc1nc2c(S(=O)(=O)c3ccccc3)nnn2c2ccsc12	370 nM	65 nM	Ki [2]: 30.2 nM
Cc1ccc(S(=O)(=O)c2nnn3c2nc(N(C)Cc2ccccc2)c2sccc23)cc1C	1330 nM	–	–
CCC(C)Nc1nc2c(S(=O)(=O)c3ccccc3)nnn2c2ccsc12 (centres undefined)	–	–	IC50 [4]: 9.6 nM
Cc1ccc(C)c(S(=O)(=O)c2nnn3c2nc(NCc2cccs2)c2sccc23)c1	710 nM	–	–
CC1CCCN(c2nc3c(S(=O)(=O)c4cccc(Cl)c4)nnn3c3ccsc23)C1 (centres undefined)	2000 nM	–	–
CC(Nc1nc2c(S(=O)(=O)c3ccc(Br)cc3)nnn2c2ccsc12)c1ccccc1 (centres undefined)	540 nM	–	–
Nc1nc2c(S(=O)(=O)c3ccc(Br)cc3)nnn2c2ccsc12	610 nM	–	–
O=S(=O)(c1cccc(Cl)c1)c1nnn2c1nc(NCc1ccc(F)cc1)c1sccc12	480 nM	–	–
CN(Cc1cccnc1)c1nc2c(S(=O)(=O)c3ccccc3)nnn2c2ccsc12	500 nM	> 30 nM	–
O=S(=O)(c1ccc(Br)cc1)c1nnn2c1nc(NCC1CCCO1)c1sccc12 (centres undefined)	1620 nM	–	–
Cc1ccc(C)c(Nc2nc3c(S(=O)(=O)c4cccc(Cl)c4)nnn3c3ccsc23)c1	740 nM	–	–
Cc1ccc(S(=O)(=O)c2nnn3c2nc(NCCC(C)C)c2sccc23)cc1	580 nM	–	–
Cc1ccc(S(=O)(=O)c2nnn3c2nc(NCc2cccc(Cl)c2)c2sccc23)cc1	120 nM	–	–
O=S(=O)(c1ccccc1)c1nnn2c1nc(NCc1ccc3c(c1)OCO3)c1sccc12	290 nM	–	–
O=S(=O)(c1ccccc1)c1nnn2c1nc(NCc1ccccc1)c1sccc12	59 nM	–	–
Cc1ccc(S(=O)(=O)c2nnn3c2nc(NC(C)C)c2sccc23)cc1C	750 nM	–	–
CCN(Cc1ccccc1)c1nc2c(S(=O)(=O)c3cc(C)ccc3C)nnn2c2ccsc12	1100 nM	–	–
Cc1ccc(Nc2nc3c(S(=O)(=O)c4ccc(Br)cc4)nnn3c3ccsc23)cc1C	1350 nM	–	–
O=S(=O)(c1ccccc1)c1nnn2c1nc(NC1CCCCCC1)c1sccc12	170 nM	–	–

Compound	IC50 [1]	IC50 [2]	further results
Cc1ccc(S(=O)(=O)c2nnn3c2nc(Nc2cccc(F)c2)c2sccc23)cc1	3810 nM	–	–
O=S(=O)(c1cccc(Cl)c1)c1nnn2c1nc(NC1CCCCC1)c1sccc12	69 nM	–	–
Cc1ccc(S(=O)(=O)c2nnn3c2nc(NC(C)c2ccccc2)c2sccc23)cc1 (centres undefined)	180 nM	–	–
COc1ccccc1CNc1nc2c(S(=O)(=O)c3ccccc3)nnn2c2ccsc12	290 nM	–	–
COc1ccccc1CNc1nc2c(S(=O)(=O)c3ccc(Br)cc3)nnn2c2ccsc12	930 nM	–	–
COc1ccccc1Nc1nc2c(S(=O)(=O)c3ccc(Cl)cc3)nnn2c2ccsc12	1150 nM	–	–
Cc1ccc(C)c(Nc2nc3c(S(=O)(=O)c4ccc(Br)cc4)nnn3c3ccsc23)c1	2010 nM	–	–
Cc1ccc(C)c(S(=O)(=O)c2nnn3c2nc(NC2CCCC2)c2sccc23)c1	590 nM	–	–
CCc1ccc(S(=O)(=O)c2nnn3c2nc(NCCCOC)c2sccc23)cc1	> 5000 nM	–	–
Cc1ccc(Nc2nc3c(S(=O)(=O)c4cccc(Cl)c4)nnn3c3ccsc23)cc1	1210 nM	–	–
O=S(=O)(c1ccccc1)c1nnn2c1nc(NC1CCCC1)c1sccc12	140 nM	11.9 nM	Ki [2]: 5.5 nM
CCN(Cc1ccccc1)c1nc2c(S(=O)(=O)c3ccc(C)cc3)nnn2c2ccsc12	300 nM	–	–
COc1ccccc1CNc1nc2c(S(=O)(=O)c3ccc(C)c(C)c3)nnn2c2ccsc12	470 nM	–	–
Cc1ccc(C)c(S(=O)(=O)c2nnn3c2nc(N)c2sccc23)c1	1220 nM	99.1 nM	Ki [2]: 46 nM
CCN(CC)c1nc2c(S(=O)(=O)c3cccc(Cl)c3)nnn2c2ccsc12	1220 nM	–	–
COCCCNc1nc2c(S(=O)(=O)c3cc(C)ccc3C)nnn2c2ccsc12	1290 nM	–	–
O=S(=O)(c1ccccc1)c1nnn2c1nc(NCCc1ccccc1)c1sccc12	1160 nM	–	–
Cc1ccc(S(=O)(=O)c2nnn3c2nc(NCc2cccs2)c2sccc23)cc1C	90 nM	–	–
